Published values gathered from unrelated publications.
Protocols differ between the studies behind these lines.
Target: MAP kinase-interacting serine/threonine-protein kinase 1 (MKNK1, Homo sapiens, UniProt Q9BUB5)

Compound	effect on	action	method	tested at	measurement	value
CC(C)(C)c1cc(C=C(C#N)C#N)cc(Br)c1O	enzyme activity	inhibitor	–	0.5 µM	remaining activity	95.9%
Cc1nn(C)cc1-c1nc2c(N3CCN(Cc4ccc(Cl)cc4)CC3)c(Cl)cnc2[nH]1	binding	–	competition with immobilised ligand	1 µM	remaining binding	100%
N#CC1(c2ccccn2)CCN(Cc2cc(C(=O)O)c(=O)n3ccccc23)CC1	cell-free assay	–	competition with immobilised ligand	1 µM	remaining binding	85%
COc1ncccc1-c1cnn2ccc(N3CCN(C(=O)OC(C)C)CC3)nc12	binding	–	competition with immobilised ligand	1 µM	remaining binding	100%
O=c1[nH]c2ccccc2n1C1CCN(Cc2ccc(-c3[nH]c4cc5ncnc5cc4nc3-c3ccccc3)cc2)CC1	cell-free assay	–	–	0.5 µM	remaining signal	104%
Nc1ncc(-c2nc(N3CCOCC3)nc(N3CCOCC3)n2)c(C(F)F)n1	binding	–	competition with immobilised ligand	10 µM	remaining binding	45%
COc1cc(Nc2ncc(F)c(Nc3ccc4c(n3)NC(=O)C(C)(C)O4)n2)cc(OC)c1OC	binding	–	competition with immobilised ligand	10 µM	inhibition	9%
Cn1cncc1[C@](O)(COc1ccc(C#N)cc1-c1ccc(OC(F)(F)F)cc1)c1ccc(C#N)cc1	cell-free assay	–	competition with immobilised ligand	1 µM	remaining binding	68%
